Test results as given in ChEMBL document CHEMBL6134787, “Fexinidazole optimization: enhancing anti-leishmanial profile, metabolic stability and hERG safety” (RSC Med Chem, 2024).
Active and inactive are the calls of the source. No cut-off for these calls is given here.

Key:
Leishmania amazonensis [1] = assay: Antileishmanial activity against wild type Leishmania amazonensis LV78 promastigotes […] assessed as inhibition of parasite growth incubated for 72 hrs by automatic microtiter plate reader analysis; assay type: functional, organism-based
Procedure, shortened: (§1)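 Promastigotes were grown in Schneider's medium (4 mM glutamine, gentamicin, 10% heat-inactivated FBS, pH 6.9, 27 °C). Cells were seeded at 1.5 × 10^5/well and exposed to a concentration series for 72 h at 27 °C.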

Leishmania braziliensis [2] = assay: Antileishmanial activity against wild type Leishmania braziliensis UA847 promastigotes […] assessed as inhibition of parasite growth incubated for 72 hrs by automatic microtiter plate reader analysis; assay type: functional, organism-based; procedure, shortened: as §1
Leishmania major = assay: Antileishmanial activity against wild type Leishmania major FV1 promastigotes […] assessed as inhibition of parasite growth incubated for 72 hrs by automatic microtiter plate reader analysis; assay type: functional, organism-based; procedure, shortened: as §1
Leishmania donovani [3] = assay: Antileishmanial activity against wild type Leishmania donovani HU3 promastigotes […] assessed as inhibition of parasite growth incubated for 72 hrs by automatic microtiter plate reader analysis; assay type: functional, organism-based
Leishmania donovani [4] = assay: Antileishmanial activity against miltefosine resistant Leishmania donovani HU3MILR40 promastigotes […] assessed as inhibition of parasite growth incubated for 72 hrs by automatic microtiter plate reader analysis; assay type: functional, organism-based
Procedure, shortened: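 Promastigote (free parasite) assay: Schneider's Drosophila medium with 4 mM glutamine, 25 μg mL−1 gentamicin, 10% heat-inactivated FBS, pH 6.9, 27 °C. 1.5 × 10^5 promastigotes per well exposed to a concentration series for 72 h at 27 °C.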

[5] = Cytotoxicity against mouse L929 cells assessed as inhibition of cell growth incubated for 72 hrs by MTS assay; assay type: toxicity, cell-based
Procedure, shortened: (§2)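 Cells in DMEM + 10% heat-inactivated FBS with penicillin/streptomycin at 37 °C, 5% CO2. They were seeded at 1 × 10^4/well and incubated with a concentration series for 72 h at 37 °C. Viability was read by MTS/PMS assay at 490 nm and IC50 derived.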

RAW264.7 = assay: Cytotoxicity against mouse RAW264.7 cells assessed as inhibition of cell growth incubated for 72 hrs by MTS assay; assay type: functional, cell-based; conditions: RAW264.7, 72 h; procedure, shortened: as §2
[6] = biological target: T1, Voltage-gated inwardly rectifying potassium channel KCNH2 (Homo sapiens, UniProt Q12809); assay: Inhibition of human ERG stably overexpressed in HEK293 cells incubated for 30 mins by FLIPR assay; assay type: toxicity, cell-based; conditions: human, hek293, 0.5 h; time 30 min
T1 sequence (Q12809 whole entry): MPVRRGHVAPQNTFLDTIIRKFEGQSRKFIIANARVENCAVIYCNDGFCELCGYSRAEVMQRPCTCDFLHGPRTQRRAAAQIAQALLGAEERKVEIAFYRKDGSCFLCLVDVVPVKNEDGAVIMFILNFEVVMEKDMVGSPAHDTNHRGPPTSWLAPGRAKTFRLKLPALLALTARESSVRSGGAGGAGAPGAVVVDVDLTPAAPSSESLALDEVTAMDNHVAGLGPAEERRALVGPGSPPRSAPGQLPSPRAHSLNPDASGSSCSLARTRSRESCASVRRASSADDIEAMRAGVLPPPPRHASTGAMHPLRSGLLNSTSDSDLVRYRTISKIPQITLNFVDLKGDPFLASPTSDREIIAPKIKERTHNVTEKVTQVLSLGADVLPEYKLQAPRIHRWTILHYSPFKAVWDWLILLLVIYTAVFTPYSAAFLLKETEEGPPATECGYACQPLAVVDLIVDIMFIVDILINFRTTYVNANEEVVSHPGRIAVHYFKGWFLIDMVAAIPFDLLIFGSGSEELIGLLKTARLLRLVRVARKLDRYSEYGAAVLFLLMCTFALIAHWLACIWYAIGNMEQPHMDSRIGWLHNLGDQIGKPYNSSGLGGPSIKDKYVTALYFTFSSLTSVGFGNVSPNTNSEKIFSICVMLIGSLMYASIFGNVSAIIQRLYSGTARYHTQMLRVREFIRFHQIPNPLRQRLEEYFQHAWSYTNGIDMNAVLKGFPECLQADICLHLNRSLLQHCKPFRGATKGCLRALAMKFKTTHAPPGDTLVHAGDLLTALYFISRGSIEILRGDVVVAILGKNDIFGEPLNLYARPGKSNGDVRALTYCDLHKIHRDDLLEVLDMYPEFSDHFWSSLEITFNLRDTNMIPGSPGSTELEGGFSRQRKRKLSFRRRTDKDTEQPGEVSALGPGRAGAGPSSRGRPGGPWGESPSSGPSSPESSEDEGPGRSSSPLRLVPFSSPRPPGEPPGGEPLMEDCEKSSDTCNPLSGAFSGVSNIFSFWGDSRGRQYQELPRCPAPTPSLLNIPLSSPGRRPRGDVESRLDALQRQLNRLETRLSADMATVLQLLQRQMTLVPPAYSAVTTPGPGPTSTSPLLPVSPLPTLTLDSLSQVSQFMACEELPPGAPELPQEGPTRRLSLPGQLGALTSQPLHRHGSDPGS

[7] = Metabolic stability in rat liver microsome assessed as compound remaining at 20 uM measured after 32 mins in presence of NADP and GSH by HPLC analysis; assay type: ADME; conditions: liver microsomes, read-out: Stability
Procedure, shortened: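 Rat liver microsomes (final 2 mg/mL) in 50 mM phosphate pH 7.4 with 0.3 mM NADP+, 5.3 mM glucose-6-phosphate, G6PDH, 10 mM MgCl2 and 5 mM EDTA. 20 μM compound added at 37 °C. Aliquots at 0, 16 and 32 min were quenched in ice-cold acetonitrile and centrifuged. HPLC peak area at 254/280 nm was expressed relative to 0 min.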

[8] = Metabolic stability in rat liver S9 fraction assessed as compound remaining at 20 uM measured after 32 mins in presence of NADP and GSH by HPLC analysis; assay type: ADME, subcellular; conditions: read-out: Stability
Procedure, shortened: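 Rat liver S9 (final 4 mg/mL) in 50 mM phosphate pH 7.4 with NADPH-regenerating system (0.3 mM NADP+, 5.3 mM glucose-6-phosphate, G6PDH), 10 mM MgCl2 and 5 mM EDTA. Pre-warmed 10 min at 37 °C, then 20 μM compound and 5.5 μM GSH added. Samples taken at 0, 16 and 32 min were quenched in ice-cold acetonitrile. HPLC (254/280 nm) peak area was expressed relative to 0 min.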

[9] = Hepatotoxicity against mouse TAMH cells assessed as cell viability at 7.8 to 125 uM incubated for 24 to 48 hrs by MTT assay; assay type: toxicity, cell-based; conditions: dose lower 7.8 µM, time lower 24 hrs, dose upper 125 µM, time upper 48 hrs, read-out: Activity
Procedure, shortened: (§3)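 TAMH mouse liver cells in FCS-free DMEM/F12 with 5% PANEXIN NTA, 10 mM nicotinamide and gentamicin. Seeded at 20 000/well and attached 24 h at 37 °C, 5% CO2. DMSO-diluted compounds were applied for 24 or 48 h. MTT was added for 4 h, formazan dissolved in DMSO and A570 read. Viability was background-corrected and expressed relative to DMSO controls; mean ± SD, ≥3 experiments.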

hERG (KCNH2) [10] = biological target: T2, hERG (KCNH2) (Homo sapiens, UniProt Q12809); assay: (§4) Inhibition of human ERG stably overexpressed in HEK293 cells at 100 uM incubated for 30 mins by FLIPR assay; assay type: toxicity, cell-based; conditions: HEK293 cells stably overexpressing hERG
T2 sequence (Q12809 whole entry): as above
Procedure, shortened: (§5)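 HEK-293 cells stably expressing hERG, seeded at 60 000/well and grown 24 h. Compounds were added in DMSO (final 0.5%) and incubated 30 min in the dark. After 20 s baseline, Tl+ stimulus (3 mM) was added and fluorescence (ex 485/em 535 nm) recorded for 2.5 min.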

Leishmania amazonensis [11] = assay: Antileishmanial activity against wild type Leishmania amazonensis LV78 amastigotes infected in mouse peritoneal macrophage assessed as inhibition of parasite growth incubated for 72 hrs by giemsa staining based analysis; assay type: functional, organism-based
Procedure, shortened: (§6)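 Mouse peritoneal macrophages (1 × 10^5/well on coverslips, DMEM + 10% heat-inactivated FBS, penicillin/streptomycin) adhered overnight at 37 °C, 5% CO2. They were infected overnight with late-log promastigotes at a 20:1 parasite:macrophage ratio. Cells were then treated with compound for 72 h at 37 °C and Giemsa-stained. Amastigotes per 100 macrophages were counted to derive IC50; mean ± SD of 3–4 independent experiments.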

Leishmania braziliensis [12] = assay: Antileishmanial activity against wild type Leishmania braziliensis UA847 amastigotes infected in mouse peritoneal macrophage assessed as inhibition of parasite growth incubated for 72 hrs by giemsa staining based analysis; assay type: functional, organism-based; procedure, shortened: as §6
Leishmania donovani [13] = assay: Antileishmanial activity against wild type Leishmania donovani HU3 amastigotes infected in mouse peritoneal macrophage assessed as inhibition of parasite growth incubated for 72 hrs by giemsa staining based analysis; assay type: functional, organism-based
Procedure, shortened: (§7)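 Mouse peritoneal macrophages in DMEM + 10% heat-inactivated FBS, penicillin/streptomycin; 1 × 10^5 cells per well on coverslips, adhered overnight at 37 °C, 5% CO2, non-adherent cells washed off. Infected overnight with late-log promastigotes at parasite:macrophage 40:1. Compound exposure 72 h at 37 °C; Giemsa stain, amastigotes per 100 macrophages counted, IC50 derived; means ± SD of 3–4 independent experiments.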

Leishmania donovani [14] = assay: Antileishmanial activity against miltefosine resistant Leishmania donovani HU3MILR40 amastigotes infected in mouse peritoneal macrophage assessed as inhibition of parasite growth incubated for 72 hrs by giemsa staining based analysis; assay type: functional, organism-based; procedure, shortened: as §7
[15] = Cytotoxicity against mouse peritoneal macrophage assessed as inhibition of cell growth incubated for 72 hrs by giemsa staining based analysis; assay type: toxicity; conditions: peritoneal macrophages
Leishmania donovani [16] = assay: Antileishmanial activity against miltefosine resistant Leishmania donovani HU3MILR40 amastigotes infected in mouse peritoneal macrophage assessed as inhibition of parasite growth at 20 uM incubated for 72 hrs by giemsa staining based analysis; assay type: functional, organism-based
Procedure, shortened: (§8)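 Adherent mouse peritoneal macrophages on coverslips infected overnight with late-log HU3MILR40 promastigotes (40 parasites per macrophage), then exposed to compound at a single fixed concentration in DMEM + 10% FBS for 72 h at 37 °C. Giemsa-stained coverslips imaged at 1000×; amastigotes per 100 macrophages counted versus DMSO control; mean ± SD of three independent experiments, Student's t-test.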

[17] = Hepatotoxicity against mouse TAMH cells assessed as cell viability at 125 uM incubated for 48 hrs by MTT assay; assay type: toxicity, cell-based; procedure, shortened: as §3
[18] = Hepatotoxicity against human HepG2 cells assessed as cell viability at 125 uM incubated for 48 hrs by MTT assay; assay type: toxicity, cell-based; conditions: hepg2, 48 h, 125 µM
Procedure, shortened: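 HEP-G2 cells in RPMI 1640 + 10% heat-inactivated FBS, penicillin/streptomycin. Seeded at 15 000/well and attached 24 h at 37 °C, 5% CO2. Compounds were serially diluted in DMSO, with 24 or 48 h exposure. MTT (2.5 mg/mL solution) was added for 4 h, formazan dissolved in DMSO and A570 read. Viability was background-corrected against DMSO-treated cell controls; mean ± SD, ≥3 experiments.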

[19] = biological target: T1, Voltage-gated inwardly rectifying potassium channel KCNH2; assay: as §4; assay type: toxicity, cell-based; conditions: hek293, 0.5 h, 100 µM; procedure, shortened: as §5
[20] = Selectivity ratio of IC50 for cytotoxicity against mouse peritoneal macrophage assessed as inhibition of cell growth to IC50 for antileishmanial activity against miltefosine resistant Leishmania donovani HU3MILR40 amastigotes infected in mouse peritoneal macrophage assessed as inhibition of parasite growth; assay type: toxicity, cell-based; conditions: peritoneal macrophages, read-out: Ratio IC50
Leishmania donovani [21] = assay: Antileishmanial activity against miltefosine resistant Leishmania donovani HU3MILR40 amastigotes infected in mouse peritoneal macrophage assessed as inhibition of parasite growth at 1.5 uM incubated for 72 hrs by giemsa staining based analysis; assay type: functional, organism-based; procedure, shortened: as §8
hERG (KCNH2) [22] = biological target: T2, hERG (KCNH2); assay: Inhibition of human ERG stably overexpressed in HEK293 cells assessed as remaining activity at 6 uM incubated for 30 mins by FLIPR assay; assay type: toxicity, cell-based; conditions: HEK293 cells stably overexpressing hERG, read-out: Activity; procedure, shortened: as §5

## CSc1ccc(CCc2ncc([N+](=O)[O-])n2CCO)cc1
Leishmania amazonensis [1]
  IC50: > 20 µM
Leishmania braziliensis [2]
  IC50: > 20 µM
Leishmania major
  IC50: > 20 µM
Leishmania donovani [3]
  IC50: > 20 µM
Leishmania donovani [4]
  IC50: > 20 µM
[5]
  IC50 at 72 h: > 100 µM
RAW264.7
  IC50: > 100 µM
[6]
  IC25: 6 µM
[7]
  remaining at 32 min, 20 µM: 20.5%
[8]
  remaining at 32 min, 20 µM: 76.8%
[9]
  viability at up to 125 µM: > 50%
hERG (KCNH2) [10]
  inhibition at 0.5 h, 100 µM: 100%

## CCCCCCCCCCCCCCCCOP(=O)([O-])OCC[N+](C)(C)C [MILTEFOSINE]
Leishmania amazonensis [1]
  IC50: 22 µM
Leishmania braziliensis [2]
  IC50: 17.8 µM
Leishmania major
  IC50: 7 µM
Leishmania donovani [3]
  IC50: 6.9 µM
Leishmania donovani [4]
  IC50: > 40 µM
[5]
  IC50 at 72 h: 81.5 µM
RAW264.7
  IC50: 9.9 µM
Leishmania amazonensis [11]
  IC50: 9.6 µM
Leishmania braziliensis [12]
  IC50: 3.2 µM
Leishmania donovani [13]
  IC50: 2.7 µM
Leishmania donovani [14]
  IC50: > 20 µM
[15]
  IC50 at 72 h: > 40 µM
Leishmania donovani [16]
  Activity: inactive

## Cn1c([N+](=O)[O-])cnc1COc1ccc([S+](C)[O-])cc1 (stereo unspecified) [FEXINIDAZOLE SULFOXIDE]
Leishmania amazonensis [1]
  IC50: 7.8 µM
Leishmania braziliensis [2]
  IC50: 4.3 µM
Leishmania major
  IC50: 1.4 µM
Leishmania donovani [3]
  IC50: 3.4 µM
Leishmania donovani [4]
  IC50: 4.3 µM
[5]
  IC50 at 72 h: > 100 µM
RAW264.7
  IC50: > 100 µM
[6]
  IC25: > 100 µM
[7]
  remaining at 32 min, 20 µM: 100%
[8]
  remaining at 32 min, 20 µM: 100%
[17]
  Activity: Non-toxic
[18]
  Activity: Non-toxic
[9]
  viability at up to 125 µM: > 50%
[19]
  inhibition (INH): Not_active

## CSc1ccc(OCC2Cn3cc([N+](=O)[O-])nc3O2)cc1 (racemic)
Leishmania amazonensis [1]
  IC50: 1.8 µM
Leishmania braziliensis [2]
  IC50: 1.5 µM
Leishmania major
  IC50: 3.4 µM
Leishmania donovani [3]
  IC50: 1 µM
Leishmania donovani [4]
  IC50: 0.4 µM
[5]
  IC50 at 72 h: > 100 µM
RAW264.7
  IC50: > 100 µM
[6]
  IC25: 2.9 µM
[7]
  remaining at 32 min, 20 µM: 55.8%
[8]
  remaining at 32 min, 20 µM: 90.4%
Leishmania amazonensis [11]
  IC50: 0.7 µM
Leishmania braziliensis [12]
  IC50: 0.7 µM
Leishmania donovani [13]
  IC50: 0.3 µM
Leishmania donovani [14]
  IC50: 0.4 µM
[15]
  IC50 at 72 h: > 100 µM
[20]
  selectivity ratio: > 250
Leishmania donovani [21]
  Activity: Active
[9]
  viability at up to 125 µM: > 50%
hERG (KCNH2) [22]
  activity at 0.5 h, 6 µM: 81%

## CSc1ccc(OC[C@H]2Cn3cc([N+](=O)[O-])nc3O2)cc1
Leishmania amazonensis [1]
  IC50: 1.9 µM
Leishmania braziliensis [2]
  IC50: 1.4 µM
Leishmania major
  IC50: 5.7 µM
Leishmania donovani [3]
  IC50: 1.1 µM
Leishmania donovani [4]
  IC50: 0.4 µM
[5]
  IC50 at 72 h: > 100 µM
RAW264.7
  IC50: > 95.3 µM
[6]
  IC25: 3.1 µM
[7]
  remaining at 32 min, 20 µM: 64.7%
[8]
  remaining at 32 min, 20 µM: 92.1%
Leishmania amazonensis [11]
  IC50: 0.7 µM
Leishmania braziliensis [12]
  IC50: 1 µM
Leishmania donovani [13]
  IC50: 0.4 µM
Leishmania donovani [14]
  IC50: 0.6 µM
[15]
  IC50 at 72 h: > 86 µM
[20]
  selectivity ratio: > 143
[9]
  viability at up to 125 µM: > 50%
hERG (KCNH2) [22]
  activity at 0.5 h, 6 µM: 46%
